Results from ChEMBL document CHEMBL2346655, “Synthesis and in vitro biological evaluation of 2,6,9-trisubstituted purines targeting multiple cyclin-dependent kinases” (Eur J Med Chem, 2013).

Key:
[1] = tested on: HOS; assay: Cytotoxicity against human HOS cells assessed as reduction in number of viable cells after 72 hrs by fluorescence assay; type: functional, cell-based
How it was run: (§1)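 Three-fold compound dilutions tested in triplicate on cultured cells for 72 h. Viable cells detected by adding Calcein AM and reading fluorescence at 485/538 nm (ex/em).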

[2] = tested on: CCRF-CEM; assay: Cytotoxicity against human CEM cells assessed as reduction in number of viable cells after 72 hrs by fluorescence assay; type: functional, cell-based; how it was run: as §1
[3] = tested on: G-361; assay: Cytotoxicity against human G361 cells assessed as reduction in number of viable cells after 72 hrs by fluorescence assay; type: functional, cell-based; conditions: G-361, 72 h; how it was run: as §1
[4] = tested on: HCT-116; assay: Cytotoxicity against human HCT116 cells assessed as reduction in number of viable cells after 72 hrs by fluorescence assay; type: functional, cell-based; conditions: HCT-116, 72 h; how it was run: as §1
[5] = tested on: MCF7; assay: Cytotoxicity against human MCF7 cells assessed as reduction in number of viable cells after 72 hrs by fluorescence assay; type: functional, cell-based; conditions: MCF7, 72 h; how it was run: as §1
[6] = tested on: K562; assay: Cytotoxicity against human K562 cells assessed as reduction in number of viable cells after 72 hrs by fluorescence assay; type: functional, cell-based; conditions: K562, 72 h; how it was run: as §1
[7] = molecular target: CDK9/cyclin T1 (Homo sapiens, UniProt P50750); assay: Inhibition of CDK9/CyclinT1 (unknown origin) using (YSPTSPS)2KK as substrate; type: protein-complex assay
How it was run: (§2)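 Buffer was 60 mM HEPES-NaOH pH 7.5, 3 mM MgCl2, 3 mM MnCl2, vanadate, DTT and PEG. Reactions were stopped with H3PO4 and spotted on P-81 paper, which was then washed. Radioactivity was imaged; IC50 taken from dose–response curves.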

[8] = molecular target: Cyclin-dependent kinase 7/ cyclin H (Homo sapiens, UniProt P50613); assay: Inhibition of CDK7/CyclinH/MAT1 (unknown origin) using (YSPTSPS)2KK as substrate; type: protein-complex assay; how it was run: as §2
[9] = molecular target: Cyclin-dependent kinase 5/CDK5 activator 1 (Homo sapiens, UniProt Q00535); assay: Inhibition of CDK5/P35 (unknown origin) using histone H1 as substrate; type: protein-complex assay
[10] = molecular target: Cyclin-dependent kinase 2/cyclin E1 (Homo sapiens, UniProt P24941); assay: Inhibition of CDK2/Cyclin E (unknown origin) expressed in Sf9 cells using histone H1 as substrate

Chain of CDK9/cyclin T1 (O60563 whole entry): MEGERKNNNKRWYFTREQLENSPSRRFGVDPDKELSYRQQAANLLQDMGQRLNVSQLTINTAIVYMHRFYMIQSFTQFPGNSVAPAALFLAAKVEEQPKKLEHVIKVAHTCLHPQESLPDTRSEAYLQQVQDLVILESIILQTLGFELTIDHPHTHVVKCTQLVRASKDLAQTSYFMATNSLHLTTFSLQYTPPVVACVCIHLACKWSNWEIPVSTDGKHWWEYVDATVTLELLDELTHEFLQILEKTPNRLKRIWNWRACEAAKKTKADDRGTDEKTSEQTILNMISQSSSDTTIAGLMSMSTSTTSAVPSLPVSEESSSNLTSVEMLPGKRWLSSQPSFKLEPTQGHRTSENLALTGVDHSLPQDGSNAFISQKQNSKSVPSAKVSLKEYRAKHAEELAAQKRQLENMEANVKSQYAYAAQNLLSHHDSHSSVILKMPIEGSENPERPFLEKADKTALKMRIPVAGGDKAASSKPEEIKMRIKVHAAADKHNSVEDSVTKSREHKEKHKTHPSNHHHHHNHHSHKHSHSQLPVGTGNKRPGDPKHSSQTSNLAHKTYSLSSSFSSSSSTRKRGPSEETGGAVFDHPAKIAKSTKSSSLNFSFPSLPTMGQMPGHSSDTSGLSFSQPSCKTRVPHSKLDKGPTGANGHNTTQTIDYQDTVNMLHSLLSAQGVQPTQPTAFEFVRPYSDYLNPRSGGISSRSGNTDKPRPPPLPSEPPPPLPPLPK
Chain of CDK9/cyclin T1 (P50750 whole entry): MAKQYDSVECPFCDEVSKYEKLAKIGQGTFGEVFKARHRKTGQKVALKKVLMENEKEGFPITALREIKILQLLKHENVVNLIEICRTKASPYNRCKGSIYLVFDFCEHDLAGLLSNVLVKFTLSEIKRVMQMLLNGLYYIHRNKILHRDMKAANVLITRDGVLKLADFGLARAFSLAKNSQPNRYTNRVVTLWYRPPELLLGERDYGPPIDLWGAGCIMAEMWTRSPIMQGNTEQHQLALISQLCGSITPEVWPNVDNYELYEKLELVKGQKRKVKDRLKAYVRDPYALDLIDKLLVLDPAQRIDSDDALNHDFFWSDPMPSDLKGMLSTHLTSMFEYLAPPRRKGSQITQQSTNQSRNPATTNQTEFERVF
Chain of Cyclin-dependent kinase 5/CDK5 activator 1 (Q00535 whole entry): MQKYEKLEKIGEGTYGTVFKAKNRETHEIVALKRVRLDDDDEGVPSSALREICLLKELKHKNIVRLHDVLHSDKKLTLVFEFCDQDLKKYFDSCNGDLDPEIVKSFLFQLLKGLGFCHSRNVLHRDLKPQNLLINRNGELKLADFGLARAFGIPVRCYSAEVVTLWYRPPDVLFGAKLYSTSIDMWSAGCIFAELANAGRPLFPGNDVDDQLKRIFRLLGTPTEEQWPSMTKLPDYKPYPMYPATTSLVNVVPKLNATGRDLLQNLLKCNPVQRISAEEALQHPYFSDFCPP
Chain of Cyclin-dependent kinase 5/CDK5 activator 1 (Q15078 whole entry, further chain): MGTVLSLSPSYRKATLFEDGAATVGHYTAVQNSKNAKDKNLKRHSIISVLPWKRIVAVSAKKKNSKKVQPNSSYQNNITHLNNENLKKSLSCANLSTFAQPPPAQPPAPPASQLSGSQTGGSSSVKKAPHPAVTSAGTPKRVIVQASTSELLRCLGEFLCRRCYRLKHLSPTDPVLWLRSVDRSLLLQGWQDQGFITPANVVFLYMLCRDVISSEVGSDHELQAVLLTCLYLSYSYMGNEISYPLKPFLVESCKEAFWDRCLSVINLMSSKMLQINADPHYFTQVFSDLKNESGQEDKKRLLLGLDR
Chain of Cyclin-dependent kinase 7/ cyclin H (P51946 whole entry): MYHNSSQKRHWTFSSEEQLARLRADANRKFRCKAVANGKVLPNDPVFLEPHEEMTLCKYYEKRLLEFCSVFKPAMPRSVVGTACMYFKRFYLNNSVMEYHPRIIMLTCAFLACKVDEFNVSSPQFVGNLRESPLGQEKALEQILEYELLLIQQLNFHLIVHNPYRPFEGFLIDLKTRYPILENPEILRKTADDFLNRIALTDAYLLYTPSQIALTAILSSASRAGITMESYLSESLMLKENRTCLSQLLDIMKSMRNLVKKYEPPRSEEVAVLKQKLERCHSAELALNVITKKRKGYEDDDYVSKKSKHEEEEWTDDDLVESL
Chain of Cyclin-dependent kinase 7/ cyclin H (P50613 whole entry): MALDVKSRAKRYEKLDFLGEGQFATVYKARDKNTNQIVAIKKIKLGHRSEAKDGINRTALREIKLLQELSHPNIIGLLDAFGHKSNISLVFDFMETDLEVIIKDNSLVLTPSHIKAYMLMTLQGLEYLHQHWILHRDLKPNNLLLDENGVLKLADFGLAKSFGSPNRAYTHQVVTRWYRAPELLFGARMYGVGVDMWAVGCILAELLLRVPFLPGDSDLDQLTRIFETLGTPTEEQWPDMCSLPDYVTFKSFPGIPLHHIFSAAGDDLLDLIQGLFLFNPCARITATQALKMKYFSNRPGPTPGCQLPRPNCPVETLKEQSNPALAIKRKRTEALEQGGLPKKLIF

Row | SMILES | IC50 [1] [µM] | IC50 [2] [µM] | IC50 [3] [µM] | IC50 [4] [µM] | IC50 [5] [µM] | IC50 [6] [µM] | IC50 [7] [µM] | IC50 [8] [µM] | IC50 [9] [µM] | IC50 [10] [µM]
1 | CC[C@H](CO)Nc1nc(NCc2ccccc2)c2ncn(C(C)C)c2n1 [SELICICLIB] | 24.3 | 16.3 | 22.4 | 14.4 | 12.3 | 45.5 |  |  |  | 
2 | CC(C)n1cnc2c(NCc3ccccc3N)nc(NCC(C)(C)O)nc21 | 16.9 | 12.6 | 12.6 | 12.9 | 13.5 | 34 | 1.24 | 1.2 | 0.74 | 0.02
3 | CC[C@@H](CO)Nc1nc(NCc2cccc(OC)c2O)c2ncn(C(C)C)c2n1 | 5.9 | 10.7 | 7.8 | 8.7 | 5.3 | 15.4 |  |  |  | 0.059
4 | CC[C@@H](Nc1nc(NCc2cc(F)ccc2O)c2ncn(C(C)C)c2n1)C(C)O (mixture of isomers) | 2.4 | 1.6 | 1.9 | 1.8 | 1.8 | 2.9 | 0.1 | 0.18 | 0.067 | 0.0118
5 | COc1ccc(CNc2nc(N3CCN(C)CC3)nc3c2ncn3C(C)C)cc1 | 11.2 | 13.1 | 13.9 | 13.4 | 12 | 11.9 |  |  |  | 0.89
6 | CC(C)CNc1nc(NCc2ccccc2O)c2ncn(C(C)C)c2n1 | 23.9 | 13.6 | 15.7 | 22.2 | 14.1 | 10.8 | 3.13 |  | 2.36 | 0.22
7 | CC(C)n1cnc2c(NCc3cc(Cl)ccc3O)nc(NCC(C)(C)O)nc21 | 4.4 | 3.9 | 4.3 | 4 | 2.7 | 5.1 |  | 0.435 | 0.069 | 0.019
8 | CC[C@H](CO)Nc1nc(NCc2cccc(OC)c2O)c2ncn(C(C)C)c2n1 | 14.8 | 16.6 | 22 | 12.3 | 12.6 | 54.8 |  |  |  | 0.06
9 | CC(C)[C@H](Nc1nc(NCc2ccccc2N)c2ncn(C(C)C)c2n1)C(C)(C)O | 42.7 | 13.1 | 18.7 | 11.8 | 12.8 | 39.8 | 0.845 | 0.29 | 0.675 | 0.07
10 | CC[C@H](CO)Nc1nc(NCc2cc(F)ccc2O)c2ncn(C(C)C)c2n1 | 4.5 | 3.9 | 6.5 | 4.8 | 3.6 | 4.1 | 0.106 |  | 0.24 | 0.019
11 | CC[C@H](CO)Nc1nc(NCc2ccc(N)cc2)c2ncn(C(C)C)c2n1 | 29.4 | 22.6 | 26 | 23.8 | 18.1 | 71.5 |  |  |  | 
12 | CC[C@H](CO)Nc1nc(NCc2cc(Cl)ccc2O)c2ncn(C(C)C)c2n1 | 5 | 3.7 | 4.3 | 5.4 | 4.6 | 3.2 | 0.285 |  | 0.15 | 0.0094
13 | CC(C)n1cnc2c(NCc3ccc(O)cc3)nc(N3CCNCC3)nc21 | 6.5 | 13.4 | 12.4 | 9.3 | 4.1 | 9.3 |  |  |  | 0.34
14 | CC(C)n1cnc2c(NCc3ccccc3N)nc(NCCC(C)(C)O)nc21 | 100 | 100 | 100 | 100 | 100 | 100 | > 5 |  | > 5 | 0.79
15 | CC(C)n1cnc2c(NCc3cc(Cl)ccc3O)nc(NC3CCC(N)CC3)nc21 (centres undefined) | 2.2 | 3.3 | 2.4 | 2.4 | 1.8 | 2.4 | 0.039 | 0.16 | 0.125 | 0.025
16 | COc1ccc(CNc2nc(N3CCNCC3)nc3c2ncn3C(C)C)cc1 | 5.1 | 10.8 | 10.1 | 11.5 | 3.53 | 5.3 |  |  |  | 0.89
17 | CC[C@H](CO)Nc1nc(NCc2ccccc2O)c2ncn(C(C)C)c2n1 [OLOMOUCINE II] | 10.6 | 7.4 | 9.2 | 4.1 | 9.1 | 23 | 0.815 |  |  | 
18 | COc1cccc(CNc2nc(N3CCNCC3)nc3c2ncn3C(C)C)c1O | 30.6 | 27.5 | 18.9 | 22.5 | 8.3 | 14.2 |  |  |  | 0.63
19 | CC[C@H](CO)Nc1nc(NCc2cccc(OC)c2OC)c2ncn(C(C)C)c2n1 | 67.5 | 38 | 46.6 | 29.5 | 21 | 40.1 |  |  |  | 0.031
20 | CC(C)n1cnc2c(NCc3ccccc3O)nc(NCCC(C)(C)O)nc21 | 45.5 | 34.6 | 52.2 | 64.1 | 65.9 | 47.3 | > 5 |  | 4.49 | 0.26
21 | CC(C)n1cnc2c(NCc3cc(Cl)ccc3O)nc(NC3CCC(O)CC3)nc21 (centres undefined) | 6.4 | 3.2 | 8.2 | 13.2 | 2.6 | 2.4 | 0.91 | 0.54 | 0.55 | 0.061
22 | CC(C)n1cnc2c(NCc3cc(Cl)ccc3O)nc(N[C@@H](C)C(C)(C)O)nc21 | 1.8 | 2.5 | 1.2 | 1.8 | 1.4 | 2 |  |  |  | 0.0243
